Test results taken from ChEMBL document CHEMBL1152806, “Discovery of a potent, selective, and orally efficacious pyrimidinooxazinyl bicyclooctaneacetic acid diacylglycerol acyltransferase-1 inhibitor” (J Med Chem, 2009).
In brackets after ≈: the same amount, converted by molar mass.

Assays:
[1] = Bioavailability in dog at 1 to 3 mg/kg; format: ADME, organism-based, Canis lupus familiaris; details: in vivo
[2] = target: T1, Sterol O-acyltransferase 1 (Homo sapiens, UniProt P35610); assay: Inhibition of human ACAT1 by liquid scintillography
T1 sequence (P35610 whole entry): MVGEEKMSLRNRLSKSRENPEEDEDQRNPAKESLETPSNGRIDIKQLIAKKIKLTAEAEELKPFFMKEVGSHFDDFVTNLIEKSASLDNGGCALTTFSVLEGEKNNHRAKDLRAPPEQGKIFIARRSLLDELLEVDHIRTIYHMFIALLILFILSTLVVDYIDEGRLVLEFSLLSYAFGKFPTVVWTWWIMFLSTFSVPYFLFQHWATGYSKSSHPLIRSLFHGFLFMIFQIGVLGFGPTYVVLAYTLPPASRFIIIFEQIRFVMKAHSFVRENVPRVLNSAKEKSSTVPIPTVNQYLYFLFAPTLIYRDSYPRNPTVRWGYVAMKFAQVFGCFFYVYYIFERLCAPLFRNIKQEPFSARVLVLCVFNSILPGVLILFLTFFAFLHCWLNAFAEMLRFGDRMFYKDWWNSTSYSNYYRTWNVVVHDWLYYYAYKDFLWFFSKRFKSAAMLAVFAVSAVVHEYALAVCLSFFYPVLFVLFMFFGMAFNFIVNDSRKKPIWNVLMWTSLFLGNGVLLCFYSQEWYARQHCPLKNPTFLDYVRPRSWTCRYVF

CYP2D6 = CYP2D6 (Homo sapiens, UniProt P10635); assay: Inhibition of CYP2D6 at 30 uM; format: ADME
[3] = Lipophilicity, log D of the compound; format: physicochemical; details: octanol/water
[4] = Plasma clearance in marmosets at 1 to 3 mg/kg; format: ADME, organism-based; set-up: dose 1-3 mg/kg; details: callitrichinae sp.
[5] = Half life in rat at 1 to 3 mg/kg, po; format: ADME, organism-based; set-up: dose 1-3 mg/kg, route oral; details: in vivo
[6] = target: T2, Diacylglycerol O-acyltransferase 1 (Rattus norvegicus, UniProt Q9ERM3); assay: Inhibition of rat microsomal DGAT1 by liquid scintillography
T2 sequence (Q9ERM3 whole entry): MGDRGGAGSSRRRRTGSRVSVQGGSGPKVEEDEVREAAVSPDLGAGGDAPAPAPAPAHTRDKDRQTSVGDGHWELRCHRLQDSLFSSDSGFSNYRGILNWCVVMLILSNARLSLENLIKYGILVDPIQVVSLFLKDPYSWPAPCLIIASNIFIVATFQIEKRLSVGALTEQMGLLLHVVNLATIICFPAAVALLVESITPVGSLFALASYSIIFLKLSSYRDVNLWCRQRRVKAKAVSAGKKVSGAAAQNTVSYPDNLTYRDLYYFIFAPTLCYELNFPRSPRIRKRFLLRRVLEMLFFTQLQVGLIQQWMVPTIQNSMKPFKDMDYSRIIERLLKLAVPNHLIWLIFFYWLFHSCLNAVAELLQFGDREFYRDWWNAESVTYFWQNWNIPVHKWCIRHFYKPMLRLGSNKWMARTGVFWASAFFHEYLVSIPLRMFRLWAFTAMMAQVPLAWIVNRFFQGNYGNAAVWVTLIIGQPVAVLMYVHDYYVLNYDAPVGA

[7] = Volume of distribution at steady state in dog at 1 to 3 mg/kg; format: ADME, organism-based, Canis lupus familiaris; set-up: dose 1-3 mg/kg; details: in vivo, read-out: Vdss
[8] = Plasma clearance in dog at 1 to 3 mg/kg; format: ADME, organism-based, Canis lupus familiaris; set-up: dose 1-3 mg/kg
[9] = Metabolic stability in rat alamethicin-activated microsomes assessed as conversion to acyl glucuronide form after 1 hr; format: ADME, Microsome
[10] = Bioavailability in marmosets at 1 to 3 mg/kg; format: ADME, organism-based; details: callitrichinae sp., in vivo
[11] = Half life in marmosets at 1 to 3 mg/kg, po; format: ADME, organism-based; set-up: dose 1-3 mg/kg, route oral; details: callitrichinae sp., in vivo
CYP2C19 = CYP2C19 (Homo sapiens, UniProt P33261); assay: Inhibition of CYP2C19 at 30 uM; format: ADME
Plasma = assay: Fraction unbound in dog plasma by LC-UVMS; format: ADME, cell-free, Canis lupus familiaris
Outline: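 Equilibrium dialysis in plasma of the relevant species at 37 °C; free and bound drug quantified by LC-UVMS; reported as % free.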

[12] = Apparent permeability from apical to basolateral side in MDCK cells at 10 uM; format: ADME, cell-based, Canis lupus familiaris; details: dog, read-out: permeability
Outline: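 Cultured MDCK cells incubated with compound at 10 µM; apparent permeability (Papp, ×10^-6 cm/s) measured in both apical-to-basolateral and basolateral-to-apical directions.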

Hepatocyte = assay: Metabolic stability in human hepatocytes assessed as conversion to acyl glucuronide form after 2 hrs; format: ADME, cell-based
[13] = Half life in rat at 1 to 3 mg/kg, iv; format: ADME, organism-based; set-up: dose 1-3 mg/kg, route intravenous; details: in vivo
CYP3A4 = CYP3A4 (Homo sapiens, UniProt P08684); assay: Inhibition of CYP3A4 at 30 uM; format: ADME
Rattus norvegicus [14] = assay: Reduction of adipose triacylglycerol synthesis in 14 hrs fasted Han-Wistar rat assessed as decrease in ratio of [3H]palmitic acid incorporation in to TAG and DAG at 8 mg/kg, po after 1.5 hrs relative to control; format: functional; set-up: scale not given: the % may be the effect or the level left
Outline: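 Male Han-Wistar rats (~300 g) on chow diet were given compound by oral gavage, suspended in HPMC/Tween. At 1.5 h they were anaesthetised with inactin and a bolus of [3H]-palmitic acid was given via a jugular cannula. Epididymal fat was taken 20 min later, homogenised in duplicate with [14C]-oleic acid internal standard, and lipids separated by HPLC. Result is % reduction of the TAG/DAG label ratio versus vehicle; n = 10.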

[15] = Half life in dog at 1 to 3 mg/kg, iv; format: ADME, organism-based, Canis lupus familiaris; set-up: dose 1-3 mg/kg, route intravenous; details: in vivo
[16] = Metabolic stability in human alamethicin-activated microsomes assessed as conversion to acyl glucuronide form after 1 hr; format: ADME, Microsome
[17] = Metabolic stability in dog assessed as urinary excretion of acyl glucuronide form after 2 hrs; format: ADME, Canis lupus familiaris, Urine
Outline: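 Parent-related material excreted as acyl glucuronide measured in a 2 h urine sample collected after dosing in dog.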

Rattus norvegicus [18] = assay: Reduction of plasma triacylglycerol excursion in 14 hrs fasted Han-Wistar rat at 0.1 mg/kg, po treated 2 hrs before bolus corn oil administration measured 1.5 hrs post corn oil challenge by oral lipid tolerance test relative to control; format: functional; set-up: scale not given: the % may be the effect or the level left
Outline: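 Male Han-Wistar rats (~230 g) on chow diet were fasted 14 h and given compound by oral gavage, suspended in HPMC/Tween. A corn oil bolus (5 mL/kg) followed 2 h later. After 1.5 h, blood was drawn from the abdominal vena cava and plasma TAG measured colorimetrically (GPO-PAP). Result is % reduction versus vehicle-treated controls; n = 6.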

[19] = Aqueous solubility at pH 7.4; format: physicochemical; details: buffer

CYP3A4, sequence (P08684 whole entry): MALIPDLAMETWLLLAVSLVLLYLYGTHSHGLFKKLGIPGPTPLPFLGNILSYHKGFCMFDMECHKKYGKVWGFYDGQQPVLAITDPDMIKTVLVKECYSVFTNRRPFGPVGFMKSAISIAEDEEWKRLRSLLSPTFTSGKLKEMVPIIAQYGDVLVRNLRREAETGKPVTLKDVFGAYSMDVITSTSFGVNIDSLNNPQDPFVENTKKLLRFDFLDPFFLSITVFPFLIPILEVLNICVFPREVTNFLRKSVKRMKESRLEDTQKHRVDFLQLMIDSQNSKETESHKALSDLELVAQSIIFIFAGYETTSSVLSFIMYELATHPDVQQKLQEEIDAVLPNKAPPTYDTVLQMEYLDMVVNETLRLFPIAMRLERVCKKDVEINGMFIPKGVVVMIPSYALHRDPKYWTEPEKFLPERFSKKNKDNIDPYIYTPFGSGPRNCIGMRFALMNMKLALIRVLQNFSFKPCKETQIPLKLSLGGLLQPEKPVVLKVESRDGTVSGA
CYP2D6, sequence (P10635 whole entry): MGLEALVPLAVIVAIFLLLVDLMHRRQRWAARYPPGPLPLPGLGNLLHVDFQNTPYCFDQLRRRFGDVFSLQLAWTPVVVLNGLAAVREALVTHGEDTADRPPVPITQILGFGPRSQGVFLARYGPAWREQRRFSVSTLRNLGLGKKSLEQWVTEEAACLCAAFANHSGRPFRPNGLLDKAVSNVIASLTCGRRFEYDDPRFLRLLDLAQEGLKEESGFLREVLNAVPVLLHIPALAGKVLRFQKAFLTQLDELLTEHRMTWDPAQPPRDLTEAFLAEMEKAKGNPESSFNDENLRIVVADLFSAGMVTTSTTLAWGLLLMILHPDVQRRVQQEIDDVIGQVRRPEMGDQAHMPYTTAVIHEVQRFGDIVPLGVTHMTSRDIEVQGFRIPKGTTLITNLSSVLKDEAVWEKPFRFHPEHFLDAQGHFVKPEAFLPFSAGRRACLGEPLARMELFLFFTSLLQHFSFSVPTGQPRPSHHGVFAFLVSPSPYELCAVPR
CYP2C19, sequence (P33261 whole entry): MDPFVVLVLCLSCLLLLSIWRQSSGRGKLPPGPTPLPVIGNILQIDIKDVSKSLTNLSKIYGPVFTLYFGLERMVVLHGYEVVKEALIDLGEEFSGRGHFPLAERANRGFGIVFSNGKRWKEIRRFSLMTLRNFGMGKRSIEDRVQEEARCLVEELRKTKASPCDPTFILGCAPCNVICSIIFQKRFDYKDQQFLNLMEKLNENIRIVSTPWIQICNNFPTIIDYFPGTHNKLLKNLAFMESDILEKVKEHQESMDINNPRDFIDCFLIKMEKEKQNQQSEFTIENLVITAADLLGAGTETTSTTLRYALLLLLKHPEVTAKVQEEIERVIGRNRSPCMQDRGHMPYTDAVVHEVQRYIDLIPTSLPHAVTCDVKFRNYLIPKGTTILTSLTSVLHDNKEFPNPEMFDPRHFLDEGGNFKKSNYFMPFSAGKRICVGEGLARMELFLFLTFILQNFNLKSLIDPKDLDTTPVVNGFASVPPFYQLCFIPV

bioavailability [1]: > 100% | IC50 [2]: 5.2 µM | inhibition at 30 µM (CYP2D6): < 25% | logD [3]: 1.9 | clearance [4]: 0.78 mL/min/kg | half-life [5]: 324 min | IC50 [6]: 9 nM | Vd [7]: 1 L/kg | clearance [8]: 3.3 mL/min/kg | Stability [9]: 9% | bioavailability [10]: 61% | half-life [11]: 570 min | inhibition at 30 µM (CYP2C19): < 25% | Fu (Plasma): 0.6% | Papp A→B at 10 µM [12]: 18 ×10⁻⁶ cm/s | Stability (Hepatocyte): 17% | half-life [13]: 420 min | inhibition at 30 µM (CYP3A4): < 25% | half-life [15]: 516 min | Stability [16]: 25% | Stability [17]: 82% | solubility [19]: 12 µM (≈ 5.05 µg/mL)
SMILES: CC1(C)Oc2ncnc(N)c2N=C1c1ccc(C23CCC(CC(=O)O)(CC2)CC3)cc1
Activity (Rattus norvegicus [14]): 54% | Activity (Rattus norvegicus [18]): 38%
